# Activity calls are given as the source filed them. The calls are words filed in the database; no cut-off is given here.
# System: Staphylococcus aureus
# Assay: Antimicrobial activity against Staphylococcus aureus at 1.25 ug/mL by agar diffusion method
# Assay type: functional
# Conditions: read-out: IZ
row,Compound,zone of inhibition at 1.25 µg/mL [mm]
1,O=C1/C(=N/Nc2cccc(Cl)c2)CCCc2ccccc21,5

# System: Pseudomonas aeruginosa
# Assay: Antimicrobial activity against Pseudomonas aeruginosa at 5 ug/mL by agar diffusion method
# Assay type: functional
# Conditions: read-out: IZ
row,Compound,zone of inhibition at 5 µg/mL [mm]
1,O=C1/C(=N/Nc2cccc(Cl)c2)CCCc2ccccc21,0

# System: Escherichia coli
# Assay: Antimicrobial activity against Escherichia coli at 1.25 ug/mL by agar diffusion method
# Assay type: functional
# Conditions: read-out: IZ
row,Compound,zone of inhibition at 1.25 µg/mL [mm]
1,O=C1/C(=N/Nc2cccc(Cl)c2)CCCc2ccccc21,0

# System: Staphylococcus aureus
# Assay: Antimicrobial activity against Staphylococcus aureus at 5 ug/mL by agar diffusion method
# Assay type: functional
# Conditions: read-out: IZ
row,Compound,zone of inhibition at 5 µg/mL [mm]
1,O=C1/C(=N/Nc2cccc(Cl)c2)CCCc2ccccc21,12

# System: Measles morbillivirus
# Assay: Antiviral activity against Measles virus infected in intracranially dosed hamster assessed as inhibition of subacute sclerosing panencephalitis
# Assay type: functional
# Conditions: not given
# In short: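 Hamsters under ether anesthesia injected intracranially, into the subarachnoid space at 2 mm depth, at 5, 10 and 20 mg/kg/day for 10 days. Four animals per group sacrificed on days 1–20. Brains homogenized in PBS and centrifuged, supernatant deproteinized with ethanol, then MIC in brain tissue determined by HPLC and bioassay.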
row,MIC [µg/mL],Compound
1,6,O=C1/C(=N/Nc2cccc(Cl)c2)CCCc2ccccc21

# System: Penicillium italicum
# Assay: Antimicrobial activity against Penicillium italicum at 5 ug/mL by agar diffusion method
# Assay type: functional
# Conditions: read-out: IZ
row,Compound,zone of inhibition at 5 µg/mL [mm]
1,O=C1/C(=N/Nc2cccc(Cl)c2)CCCc2ccccc21,0

# System: Candida albicans
# Assay: Antimicrobial activity against Candida albicans at 5 ug/mL by agar diffusion method
# Assay type: functional
# Conditions: read-out: IZ
row,Compound,zone of inhibition at 5 µg/mL [mm]
1,O=C1/C(=N/Nc2cccc(Cl)c2)CCCc2ccccc21,15

# System: Staphylococcus aureus
# Assay: Antimicrobial activity against Staphylococcus aureus at 2.5 ug/mL by agar diffusion method
# Assay type: functional
# Conditions: read-out: IZ
row,Compound,zone of inhibition at 2.5 µg/mL [mm]
1,O=C1/C(=N/Nc2cccc(Cl)c2)CCCc2ccccc21,9

# System: Syncephalastrum racemosum
# Assay: Antimicrobial activity against Syncephalastrum racemosum at 1.25 ug/mL by agar diffusion method
# Assay type: functional
# Conditions: read-out: IZ
row,Compound,zone of inhibition at 1.25 µg/mL [mm]
1,O=C1/C(=N/Nc2cccc(Cl)c2)CCCc2ccccc21,6

# Biological target: T1, DNA topoisomerase 1 (Homo sapiens) (UniProt P11387)
# T1 sequence (whole entry): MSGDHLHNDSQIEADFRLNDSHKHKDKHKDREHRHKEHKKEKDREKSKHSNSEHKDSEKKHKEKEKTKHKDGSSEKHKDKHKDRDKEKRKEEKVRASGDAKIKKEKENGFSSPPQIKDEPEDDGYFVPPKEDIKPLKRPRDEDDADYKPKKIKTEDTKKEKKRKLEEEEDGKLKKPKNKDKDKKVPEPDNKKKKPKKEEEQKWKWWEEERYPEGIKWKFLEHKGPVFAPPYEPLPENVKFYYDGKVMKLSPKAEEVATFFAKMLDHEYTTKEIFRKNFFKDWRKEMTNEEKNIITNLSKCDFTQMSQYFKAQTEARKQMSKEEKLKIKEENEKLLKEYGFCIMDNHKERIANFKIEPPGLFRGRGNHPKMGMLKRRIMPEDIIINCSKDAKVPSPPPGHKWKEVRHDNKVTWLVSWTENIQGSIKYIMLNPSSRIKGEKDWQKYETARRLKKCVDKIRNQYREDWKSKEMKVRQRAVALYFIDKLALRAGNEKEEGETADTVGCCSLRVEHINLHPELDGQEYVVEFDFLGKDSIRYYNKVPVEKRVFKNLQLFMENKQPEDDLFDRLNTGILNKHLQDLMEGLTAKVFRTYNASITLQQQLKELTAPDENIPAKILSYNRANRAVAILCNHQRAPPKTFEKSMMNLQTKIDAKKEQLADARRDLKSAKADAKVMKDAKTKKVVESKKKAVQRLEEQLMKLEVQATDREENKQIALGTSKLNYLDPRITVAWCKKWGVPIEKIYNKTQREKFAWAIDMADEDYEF
# Assay: Inhibition of topoisomerase 1 relative to etoposide
# Conditions: not given
row,Ratio,Compound
1,4.9,O=C1/C(=N/Nc2cccc(Cl)c2)CCCc2ccccc21

# System: Syncephalastrum racemosum
# Assay: Antimicrobial activity against Syncephalastrum racemosum at 2.5 ug/mL by agar diffusion method
# Assay type: functional
# Conditions: read-out: IZ
row,Compound,zone of inhibition at 2.5 µg/mL [mm]
1,O=C1/C(=N/Nc2cccc(Cl)c2)CCCc2ccccc21,9

# System: Radical scavenging activity
# Assay: Antioxidant activity assessed as DPPH free radical scavenging activity by measuring reduction in DPPH absorbance by ELISA relative to untreated control
# Assay type: functional
# Parameters: concentration or dose not given beside the values
# Conditions: not given
# In short: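 Test compounds dissolved in DMSO, ascorbic acid standard in water, both serially diluted. 10 µl sample added to 90 µl of 100 µM DPPH in methanol and kept in the dark at 37 °C for 30 min. Absorbance read at 515 nm. Blank is DMSO plus DPPH. % reduction = (A_B − A_A)/A_B × 100. Run in triplicate.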
row,Compound,Activity [%]
1,O=C1/C(=N/Nc2cccc(Cl)c2)CCCc2ccccc21,84.1

# System: Penicillium italicum
# Assay: Antimicrobial activity against Penicillium italicum at 2.5 ug/mL by agar diffusion method
# Assay type: functional
# Conditions: read-out: IZ
row,Compound,zone of inhibition at 2.5 µg/mL [mm]
1,O=C1/C(=N/Nc2cccc(Cl)c2)CCCc2ccccc21,0

# System: Candida albicans
# Assay: Antimicrobial activity against Candida albicans at 2.5 ug/mL by agar diffusion method
# Assay type: functional
# Conditions: read-out: IZ
row,Compound,zone of inhibition at 2.5 µg/mL [mm]
1,O=C1/C(=N/Nc2cccc(Cl)c2)CCCc2ccccc21,11

# System: Hepatitis C virus
# Assay: Antiviral activity against HCV by cell based replicon assay
# Assay type: functional, Hepacivirus hominis
# Conditions: not given
# In short: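 HCV replicon cells plated at 1×10^4 per well. Next day incubated at 37 °C with serially diluted compound in DMEM with 2% FBS and 0.5% DMSO. HCV RNA copy number measured by quantitative RT-PCR on total cellular RNA. Each point is the average of five replicates. Cytotoxicity measured by MTS in parallel.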
row,MIC [µg/mL],Compound
1,1,O=C1/C(=N/Nc2cccc(Cl)c2)CCCc2ccccc21

# System: Bacillus subtilis
# Assay: Antimicrobial activity against Bacillus subtilis at 1.25 ug/mL by agar diffusion method
# Assay type: functional
# Conditions: read-out: IZ
row,Compound,zone of inhibition at 1.25 µg/mL [mm]
1,O=C1/C(=N/Nc2cccc(Cl)c2)CCCc2ccccc21,7

# System: not listed separately
# Assay: Antioxidant activity assessed as inhibition of peroxynitrite-mediated 3-nitrotyrosine formation by HPLC
# Assay type: functional
# Conditions: not given
# In short: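 Tyrosine and peroxynitrite, each 100 µM, reacted with compound at 0–300 µM in 100 mM phosphate buffer pH 7.4 at 37 °C for 15 min. Peroxynitrite made from acidified H2O2 plus KNO2, quenched with NaOH, and kept on ice no longer than 30 min before use.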
row,IC50 [µM],Compound
1,54.1,O=C1/C(=N/Nc2cccc(Cl)c2)CCCc2ccccc21

# System: Penicillium italicum
# Assay: Antimicrobial activity against Penicillium italicum at 1.25 ug/mL by agar diffusion method
# Assay type: functional
# Conditions: read-out: IZ
row,Compound,zone of inhibition at 1.25 µg/mL [mm]
1,O=C1/C(=N/Nc2cccc(Cl)c2)CCCc2ccccc21,0

# System: Aspergillus fumigatus
# Assay: Antimicrobial activity against Aspergillus fumigatus at 5 ug/mL by agar diffusion method
# Assay type: functional
# Conditions: read-out: IZ
row,Compound,zone of inhibition at 5 µg/mL [mm]
1,O=C1/C(=N/Nc2cccc(Cl)c2)CCCc2ccccc21,14

# System: Aspergillus fumigatus
# Assay: Antimicrobial activity against Aspergillus fumigatus at 2.5 ug/mL by agar diffusion method
# Assay type: functional
# Conditions: read-out: IZ
row,Compound,zone of inhibition at 2.5 µg/mL [mm]
1,O=C1/C(=N/Nc2cccc(Cl)c2)CCCc2ccccc21,8

# System: Escherichia coli
# Assay: Antimicrobial activity against Escherichia coli at 5 ug/mL by agar diffusion method
# Assay type: functional
# Conditions: read-out: IZ
row,Compound,zone of inhibition at 5 µg/mL [mm]
1,O=C1/C(=N/Nc2cccc(Cl)c2)CCCc2ccccc21,9

# System: Aspergillus fumigatus
# Assay: Antimicrobial activity against Aspergillus fumigatus at 1.25 ug/mL by agar diffusion method
# Assay type: functional
# Conditions: read-out: IZ
row,Compound,zone of inhibition at 1.25 µg/mL [mm]
1,O=C1/C(=N/Nc2cccc(Cl)c2)CCCc2ccccc21,6

# Biological target: DNA topoisomerase 2-alpha (Mus musculus) (UniProt Q01320)
# Assay: Inhibition of topoisomerase 2 from mouse P388 cells assessed as relaxation of pBR322 DNA by agarose gel electrophoresis relative to etoposide
# Assay type: cell-based
# Conditions: not given
# In short: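 Topoisomerase II purified from P388 cells. One unit relaxes 0.125 µg supercoiled pBR322 DNA, incubated with or without inhibitor at 30 °C for 1 h in 50 mM Tris-HCl pH 8.0, 100 mM KCl, 10 mM MgCl2, 0.5 mM DTT, 1 mM ATP and 30 µg/ml BSA. Products run on 0.7% agarose in TBE, stained with ethidium bromide and imaged under UV.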
# Chain of DNA topoisomerase 2-alpha (Mus musculus) (Q01320 whole entry): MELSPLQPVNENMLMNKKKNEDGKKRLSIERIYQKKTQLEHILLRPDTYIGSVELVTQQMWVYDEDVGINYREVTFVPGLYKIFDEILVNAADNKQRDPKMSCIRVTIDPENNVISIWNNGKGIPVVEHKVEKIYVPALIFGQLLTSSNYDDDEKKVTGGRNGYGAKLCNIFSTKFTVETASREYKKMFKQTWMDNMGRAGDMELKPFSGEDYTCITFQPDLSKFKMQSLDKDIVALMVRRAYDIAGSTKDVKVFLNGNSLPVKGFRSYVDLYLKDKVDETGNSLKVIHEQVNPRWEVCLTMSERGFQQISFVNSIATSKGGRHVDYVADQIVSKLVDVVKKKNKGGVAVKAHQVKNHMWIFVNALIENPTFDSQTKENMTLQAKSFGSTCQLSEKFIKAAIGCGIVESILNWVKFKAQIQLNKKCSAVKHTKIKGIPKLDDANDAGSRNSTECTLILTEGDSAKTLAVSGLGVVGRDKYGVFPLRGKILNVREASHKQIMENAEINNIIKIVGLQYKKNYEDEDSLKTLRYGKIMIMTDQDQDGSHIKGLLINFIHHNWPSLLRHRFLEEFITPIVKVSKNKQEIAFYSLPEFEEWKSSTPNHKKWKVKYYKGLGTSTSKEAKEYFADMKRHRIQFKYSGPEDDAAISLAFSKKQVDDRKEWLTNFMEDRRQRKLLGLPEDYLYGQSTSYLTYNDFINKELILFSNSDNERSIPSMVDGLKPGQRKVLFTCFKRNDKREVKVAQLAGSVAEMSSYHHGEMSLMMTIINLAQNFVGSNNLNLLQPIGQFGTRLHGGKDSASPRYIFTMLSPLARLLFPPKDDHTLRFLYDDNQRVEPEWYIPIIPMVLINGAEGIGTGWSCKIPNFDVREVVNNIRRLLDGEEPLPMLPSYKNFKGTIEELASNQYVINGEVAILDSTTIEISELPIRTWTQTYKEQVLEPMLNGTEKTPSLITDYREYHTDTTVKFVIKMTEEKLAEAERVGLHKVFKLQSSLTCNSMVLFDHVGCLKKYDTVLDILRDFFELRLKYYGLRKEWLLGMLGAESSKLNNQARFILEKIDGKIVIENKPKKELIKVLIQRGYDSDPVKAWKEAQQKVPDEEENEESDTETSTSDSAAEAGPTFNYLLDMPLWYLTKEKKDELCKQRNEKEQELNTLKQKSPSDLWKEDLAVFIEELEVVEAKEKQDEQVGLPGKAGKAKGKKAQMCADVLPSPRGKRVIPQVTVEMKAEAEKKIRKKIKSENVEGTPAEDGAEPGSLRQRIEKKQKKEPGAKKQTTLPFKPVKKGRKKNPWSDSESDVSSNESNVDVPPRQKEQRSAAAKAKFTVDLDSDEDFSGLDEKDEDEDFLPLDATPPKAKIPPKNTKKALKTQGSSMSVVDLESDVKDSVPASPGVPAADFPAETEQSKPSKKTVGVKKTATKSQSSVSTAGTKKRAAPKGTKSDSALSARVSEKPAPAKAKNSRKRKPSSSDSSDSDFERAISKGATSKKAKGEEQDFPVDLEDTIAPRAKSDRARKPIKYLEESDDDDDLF
row,Ratio,Compound
1,5,O=C1/C(=N/Nc2cccc(Cl)c2)CCCc2ccccc21

# System: Candida albicans
# Assay: Antimicrobial activity against Candida albicans at 1.25 ug/mL by agar diffusion method
# Assay type: functional
# Conditions: read-out: IZ
row,Compound,zone of inhibition at 1.25 µg/mL [mm]
1,O=C1/C(=N/Nc2cccc(Cl)c2)CCCc2ccccc21,7

# System: Bacillus subtilis
# Assay: Antimicrobial activity against Bacillus subtilis at 2.5 ug/mL by agar diffusion method
# Assay type: functional
# Conditions: read-out: IZ
row,Compound,zone of inhibition at 2.5 µg/mL [mm]
1,O=C1/C(=N/Nc2cccc(Cl)c2)CCCc2ccccc21,10

# System: Escherichia coli
# Assay: Antimicrobial activity against Escherichia coli at 2.5 ug/mL by agar diffusion method
# Assay type: functional
# Conditions: read-out: IZ
row,Compound,zone of inhibition at 2.5 µg/mL [mm]
1,O=C1/C(=N/Nc2cccc(Cl)c2)CCCc2ccccc21,0

# System: Pseudomonas aeruginosa
# Assay: Antimicrobial activity against Pseudomonas aeruginosa at 1.25 ug/mL by agar diffusion method
# Assay type: functional
# Conditions: read-out: IZ
row,Compound,zone of inhibition at 1.25 µg/mL [mm]
1,O=C1/C(=N/Nc2cccc(Cl)c2)CCCc2ccccc21,0

# System: Syncephalastrum racemosum
# Assay: Antimicrobial activity against Syncephalastrum racemosum at 5 ug/mL by agar diffusion method
# Assay type: functional
# Conditions: read-out: IZ
row,Compound,zone of inhibition at 5 µg/mL [mm]
1,O=C1/C(=N/Nc2cccc(Cl)c2)CCCc2ccccc21,16

# System: Pseudomonas aeruginosa
# Assay: Antimicrobial activity against Pseudomonas aeruginosa at 2.5 ug/mL by agar diffusion method
# Assay type: functional
# Conditions: read-out: IZ
row,Compound,zone of inhibition at 2.5 µg/mL [mm]
1,O=C1/C(=N/Nc2cccc(Cl)c2)CCCc2ccccc21,0

# System: Bacillus subtilis
# Assay: Antimicrobial activity against Bacillus subtilis at 5 ug/mL by agar diffusion method
# Assay type: functional
# Conditions: read-out: IZ
row,Compound,zone of inhibition at 5 µg/mL [mm]
1,O=C1/C(=N/Nc2cccc(Cl)c2)CCCc2ccccc21,17

# System: MC-38
# Assay: Antitumor activity against mouse Colon 38 cells implanted in iv dosed C57BL/6 mouse administered as single dose
# Assay type: functional, organism-based
# Conditions: not given
# In short: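 Female C57BL/6 mice, 6 weeks old, given about 30 mg Colon 38 tumor tissue s.c. in the flank. Randomized into groups of n = 5 when tumors reached about 300 mm3 (day 1). Compound in 5% glucose given as a single iv tail-vein dose on day 1; controls received 5% glucose. Tumor volume = (length × width²)/2 and body weight tracked.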
row,Compound,Activity
1,O=C1/C(=N/Nc2cccc(Cl)c2)CCCc2ccccc21,Active
